From ChEMBL document CHEMBL1131607, “Synthesis of 7-arylmorphinans. Probing the "address" requirements for selectivity at opioid delta receptors” (J Med Chem, 1998)

Columns and labels:
[1] = target: Delta-type opioid receptor (Mus musculus) (UniProt P32300); assay: Inhibition of [D-Ala2,D-Leu5]-enkephalin (DADLE) activity in the electrically stimulated mouse vas deferens
Summary of the method: (§1)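 Antagonism in electrically stimulated smooth muscle, hydrochloride salts. Test ligand 100 nM preincubated for 15 min before the standard agonist: DADLE (δ) in mouse vas deferens, morphine (μ) and ethylketazocine (κ) in guinea pig ileal longitudinal muscle. IC50 ratio = agonist IC50 with test compound / control agonist IC50. Ke (nM) = [antagonist]/(IC50 ratio − 1).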

Cavia porcellus [2] = species: Cavia porcellus; assay: (§2) Compound was tested for opioid agonist activity in the electrically stimulated guinea pig ileal longitudinal muscle(GPI); assay type: functional, Muscle tissue
Summary of the method: (§3)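 Electrically stimulated guinea pig ileal longitudinal muscle or mouse vas deferens, hydrochloride salts. Weak agonists tested at a single 1 μM concentration, reported as percent of maximal response (±SE). Full agonists run at four to six concentrations to give a concentration-response curve compared with a standard agonist in the same tissue. IC50 = agonist concentration giving half-maximal response; a negative value means enhanced twitch amplitude.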

Mus musculus [3] = species: Mus musculus; assay: (§4) Compound was tested for opioid agonist activity in the electrically stimulated mouse vas deferens(MVD); assay type: functional; summary of the method: as §3
[4] = target: Kappa-type opioid receptor (Cavia porcellus) (UniProt P41144); assay: Antagonist activity against electrically stimulated guinea pig ileum Opioid receptor kappa 1; assay type: functional, tissue-based; summary of the method: as §1
[5] = target: Mu-type opioid receptor (Cavia porcellus) (UniProt P97266); assay: Compound was tested for opioid antagonist activity in the electrically stimulated GPI preparation, against morphine (Opioid receptor mu 1); assay type: functional; summary of the method: as §1
Mus musculus [6] = species: Mus musculus; assay: as §4; assay type: functional, organism-based; summary of the method: as §3
Cavia porcellus [7] = species: Cavia porcellus; assay: as §2; assay type: functional, organism-based; conditions: Muscle tissue; summary of the method: as §3

Chain of Kappa-type opioid receptor (Cavia porcellus) (P41144 whole entry): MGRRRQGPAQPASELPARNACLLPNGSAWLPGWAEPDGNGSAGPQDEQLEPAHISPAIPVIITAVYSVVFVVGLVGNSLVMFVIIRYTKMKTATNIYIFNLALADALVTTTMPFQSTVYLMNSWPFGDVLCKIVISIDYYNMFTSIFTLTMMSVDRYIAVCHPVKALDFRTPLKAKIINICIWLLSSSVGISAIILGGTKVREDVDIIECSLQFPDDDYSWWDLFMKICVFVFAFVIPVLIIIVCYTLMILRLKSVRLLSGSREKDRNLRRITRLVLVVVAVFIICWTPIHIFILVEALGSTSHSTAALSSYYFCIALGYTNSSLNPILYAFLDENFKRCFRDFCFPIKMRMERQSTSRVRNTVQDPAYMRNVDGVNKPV
Chain of Mu-type opioid receptor (Cavia porcellus) (P97266 whole entry): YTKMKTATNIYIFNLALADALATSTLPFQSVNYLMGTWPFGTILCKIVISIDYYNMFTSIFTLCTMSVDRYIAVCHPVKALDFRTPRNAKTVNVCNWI
Chain of Delta-type opioid receptor (Mus musculus) (P32300 whole entry): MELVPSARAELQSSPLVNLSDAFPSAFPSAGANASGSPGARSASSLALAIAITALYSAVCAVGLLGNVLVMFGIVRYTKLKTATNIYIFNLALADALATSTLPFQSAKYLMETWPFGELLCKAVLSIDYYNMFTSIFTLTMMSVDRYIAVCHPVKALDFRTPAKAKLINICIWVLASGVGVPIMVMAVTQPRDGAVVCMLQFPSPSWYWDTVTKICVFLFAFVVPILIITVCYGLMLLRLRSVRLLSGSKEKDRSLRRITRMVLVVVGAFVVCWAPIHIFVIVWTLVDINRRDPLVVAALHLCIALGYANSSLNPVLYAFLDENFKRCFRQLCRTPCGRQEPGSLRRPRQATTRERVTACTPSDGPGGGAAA

Work on `O=[N+]([O-])c1cccc([C@H]2CC3[C@H]4Cc5ccc(O)c6c5[C@@]3(CCN4C3CC3)[C@@H](O6)[C@H]2O)c1` (some centres not stated) yielded an IC50 ratio [1] of 4.17.
Work on `CN1CC[C@]23c4c5ccc(O)c4O[C@H]2C(=O)C(c2ccccc2)(c2ccccc2)CC3[C@H]1C5` (some centres not stated) yielded an IC50 ratio [1] of 2.34, a Max response (Cavia porcellus [2]) of 9.7% and a Max response (Mus musculus [3]) of 5.4%. The IC50 ratio [4] was 1.01 and the IC50 ratio [5] was 1.69.
In the case of `CN1CC[C@]23c4c5ccc(O)c4O[C@H]2[C@@H](O)[C@@H](c2ccc(Br)cc2)CC3[C@H]1C5` (some centres not stated), the IC50 ratio [1] is reported as 1.17, the Max response (Cavia porcellus [2]) is reported as 10% and the Max response (Mus musculus [3]) is reported as 15.2%. For the same compound, the IC50 ratio [4] was 1.76 and the IC50 ratio [5] was 1.2.
`CN1CC[C@]23c4c5ccc(O)c4O[C@H]2[C@@H](O)[C@@H](c2ccccc2)CC3[C@H]1C5` (some centres not stated) showed an IC50 (Mus musculus [6]) of 0.178 µM, a Max response (Cavia porcellus [2]) of 23.2% and an IC50 ratio [4] of 1.9. The IC50 ratio [5] was 1.85.
In the case of `CN1CC[C@]23c4c5ccc(O)c4O[C@H]2C(=O)[C@@H](c2ccccc2)C[C@H]3[C@H]1C5`, the IC50 ratio [1] is reported as 0.97, the Max response (Cavia porcellus [2]) is reported as 53.9% and the Max response (Mus musculus [3]) is reported as 29.2%. The IC50 ratio [4] was 0.75 and the IC50 ratio [5] was 1.05.
`CC(=O)O[C@H]1[C@@H](c2ccccc2)CC2[C@H]3Cc4ccc(O)c5c4[C@@]2(CCN3C2CC2)[C@H]1O5` (some centres not stated) was tested, and the IC50 ratio [1] was 6.38, the Max response (Mus musculus [3]) was 21.1% and the IC50 (Cavia porcellus [7]) was 0.118 µM.
For `O=C1[C@@H](c2ccccc2)C[C@H]2[C@H]3Cc4ccc(O)c5c4[C@@]2(CCN3C2CC2)[C@H]1O5`, the IC50 ratio [1] was 17.6.
`CC(=O)O[C@H]1[C@@H](c2ccccc2)CC2[C@H]3Cc4ccc(O)c5c4[C@@]2(CCN3C)[C@H]1O5` (some centres not stated) gave an IC50 ratio [1] of 1.02, a Max response (Cavia porcellus [2]) of 24% and a Max response (Mus musculus [3]) of 34.3%. For the same compound, the IC50 ratio [4] was 1.08 and the IC50 ratio [5] was 0.9.
In the case of `Oc1ccc2c3c1O[C@H]1c4[nH]c5ccccc5c4C[C@@]4(O)[C@@H](C2)N(CC2CC2)CC[C@]314` [NALTRINDOLE], the Ke (Cavia porcellus [2]) is reported as 29 nM and the Ke (Mus musculus [3]) is reported as 0.13 nM.
`Oc1ccc2c3c1O[C@H]1[C@@H](O)[C@@H](c4ccccc4)CC4[C@@H](C2)N(C2CC2)CC[C@@]341` (some centres not stated) was tested, and the IC50 ratio [1] was 3.03.
In the case of `CN1CC[C@]23c4c5ccc(O)c4O[C@H]2[C@@H](O)[C@@H](c2cccc([N+](=O)[O-])c2)CC3[C@H]1C5` (some centres not stated), the IC50 ratio [1] is reported as 0.99, the Max response (Cavia porcellus [2]) is reported as 49.3% and the Max response (Mus musculus [3]) is reported as 56.1%. It also gave an IC50 ratio [4] of 1.05 and an IC50 ratio [5] of 0.34.
